Assay results: ChEMBL document CHEMBL1138683 (J Med Chem, 2004)

Key:
[1] = Anti convulsant activity administered intra peritoneally to mouse for toxicity at 4 hr with dose of 300 mg/kg; 0/2= No of animals exhibiting toxicity /No of animals tested; format: organism-based; design: dose 300 mg/kg; conditions: in vivo, ip
[2] = (§1) Anti convulsant activity administered intra peritoneally to mouse for toxicity at 4 hr with dose of 30 mg/kg; 0/2= No of animals exhibiting toxicity /No of animals tested; format: organism-based; design: dose 30 mg/kg; conditions: in vivo, ip
[3] = Anti convulsant activity administered intra peritoneally to mouse for toxicity at 4 hr with dose of 100 mg/kg; 0/4= No of animals exhibiting toxicity /No of animals tested; format: organism-based; design: dose 100 mg/kg; conditions: in vivo, ip
[4] = Anti convulsant activity administered intra peritoneally to mouse for toxicity at 0.5 hr with dose of 30 mg/kg; 0/4= No of animals exhibiting toxicity /No of animals tested; format: organism-based; design: dose 30 mg/kg; conditions: in vivo, ip
[5] = Anti convulsant activity administered intra peritoneally to mouse for toxicity at 0.5 hr with dose of 100 mg/kg; 0/8= No of animals exhibiting toxicity /No of animals tested; format: organism-based; design: dose 100 mg/kg; conditions: in vivo, ip
[6] = Anti convulsant activity administered intra peritoneally to mouse for toxicity at 0.5 hr with dose of 300 mg/kg; 0/4= No of animals exhibiting toxicity /No of animals tested; format: organism-based; design: dose 300 mg/kg; conditions: in vivo, ip
Mus musculus [7] = assay: Anti convulsant activity administered intra peritoneally to mouse at maximal electroshock test at 4 hr after the drug administered with dose of 30 mg/kg; 0/1= No of animals protected /No of animals tested; format: functional
Mus musculus [8] = assay: Anti convulsant activity administered intra peritoneally to mouse at maximal electroshock test at 4 hr after the drug administered with dose of 100 mg/kg; 0/3= No of animals protected /No of animals tested; format: functional
Mus musculus [9] = assay: Anti convulsant activity administered intra peritoneally to mouse at maximal electroshock test at 4 hr after the drug administered with dose of 300 mg/kg; 0/1= No of animals protected /No of animals tested; format: functional
Mus musculus [10] = assay: Anti convulsant activity administered intra peritoneally to mouse at maximal electroshock test at 0.5 h after the drug administered with dose of 30 mg/kg; 0/1= No of animals protected /No of animals tested; format: functional
Mus musculus [11] = assay: Anti convulsant activity administered intra peritoneally to mouse for subcutaneous metrazol test at 4 hr after the drug administered with dose of 30 mg/kg; 0/1= No of animals protected /No of animals tested; format: functional; conditions: route intraperitoneal
Mus musculus [12] = assay: Anti convulsant activity administered intra peritoneally to mouse at maximal electroshock test at 0.5 h after the drug administered with dose of 300 mg/kg; 0/1= No of animals protected /No of animals tested; format: functional
Mus musculus [13] = assay: Anti convulsant activity administered intra peritoneally to mouse for subcutaneous metrazol test at 4 hr after the drug administered with dose of 100 mg/kg; 0/1= No of animals protected /No of animals tested; format: functional
Rattus norvegicus [14] = assay: Anticonvulsant activity after oral administration of 50 mg/kg dose after 30 min in rats; + means 25% of the animals protected; format: functional, organism-based; design: dose 50 mg/kg
Method in brief: (§2)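 Rats dosed orally with compound dissolved or suspended in 0.5% methylcellulose (0.04 mL per 10 g body weight). Anticonvulsant protection (MES or scMet) and toxicity scored at 15 min, 30 min, 1 h, 2 h and 4 h after dosing. Graded in steps of 25% of animals protected or showing toxicity.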

Mus musculus [15] = assay: Anti convulsant activity administered intra peritoneally to mouse for subcutaneous metrazol test at 4 hr with dose of 300 mg/kg; 0/1= No of animals protected /No of animals tested; format: functional
Mus musculus [16] = assay: Anti convulsant activity administered intra peritoneally to mouse for subcutaneous metrazol test at 0.5 hr with dose of 30 mg/kg; 0/1= No of animals protected /No of animals tested; format: functional
Mus musculus [17] = assay: Anti convulsant activity administered intra peritoneally to mouse for subcutaneous metrazol test at 0.5 h with dose of 300 mg/kg; 0/1= No of animals protected /No of animals tested; format: functional
Mus musculus [18] = assay: as §1; format: functional
[19] = Anti convulsant activity administered intra peritoneally to mouse for toxicity at 0.5 hr with dose of 100 mg/kg; 1/8= No of animals exhibiting toxicity /No of animals tested; format: organism-based; design: dose 100 mg/kg; conditions: in vivo, ip
[20] = Anti convulsant activity administered intra peritoneally to mouse for toxicity at 0.5 hr with dose of 300 mg/kg; 4/4= No of animals exhibiting toxicity /No of animals tested; format: organism-based; design: dose 300 mg/kg; conditions: in vivo, ip
Mus musculus [21] = assay: Anti convulsant activity administered intra peritoneally to mouse at maximal electroshock test at 0.5 hr after the drug administered with dose of 100 mg/kg; 0/3= No of animals protected /No of animals tested; format: functional
Rattus norvegicus [22] = assay: Anticonvulsant activity after oral administration of 100 mg/kg dose after 1 hr in rats; + means 25% of the animals protected; format: functional, organism-based; design: dose 100 mg/kg
Method in brief: (§3)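 Oral dosing of rats at a single dose, compound dissolved or suspended in 0.5% methylcellulose. Protection in the MES or scMet test checked 15 min, 30 min, 1 h, 2 h and 4 h after dosing. Scored as 25/50/75/100% of animals protected (+ to ++++), – for none.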

Rattus norvegicus [23] = assay: Anticonvulsant activity after oral administration of 100 mg/kg dose after 2 hr in rats; + means 25% of the animals protected; format: functional, organism-based; design: dose 100 mg/kg; method in brief: as §3
Rattus norvegicus [24] = assay: Anticonvulsant activity after oral administration of 100 mg/kg dose after 4 hr in rats; +means 25% of the animals protected; format: functional, organism-based; design: dose 100 mg/kg; method in brief: as §3
Rattus norvegicus [25] = assay: Anticonvulsant activity after oral administration of 100 mg/kg dose after 4 hr in rats;+ means 25% of the animals protected; format: functional, organism-based; design: dose 100 mg/kg; method in brief: as §3
Mus musculus [26] = assay: Anti convulsant activity administered intra peritoneally to mouse for subcutaneous metrazol test at 0.5 hr with dose of 100 mg/kg; 0/1= No of animals protected /No of animals tested; format: functional
Mus musculus [27] = assay: Anticonvulsant activity administered intraperitoneally to mouse for toxicity at 4 hr with dose of 30 mg/kg; format: functional; conditions: route intraperitoneal
Method in brief: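 Mice given compound i.p. at 30, 100 or 300 mg/kg, dissolved or suspended in 0.5% methylcellulose. Toxicity scored 0.5 h and 4 h after dosing, recorded as number of animals showing toxicity per number tested.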

Rattus norvegicus [28] = assay: Anticonvulsant activity after oral administration of 30 mg/kg dose after 30 min in rats; -means No protection; format: functional, organism-based; design: dose 30 mg/kg; method in brief: as §3
Mus musculus [29] = assay: Anti convulsant activity administered intra peritoneally to mouse at maximal electroshock test at 0.5 hr after the drug administered with dose of 300 mg/kg; 1/1= No of animals protected /No of animals tested; format: functional
Rattus norvegicus [30] = assay: Anticonvulsant activity after oral administration of 50 mg/kg dose after 30 min in rats; ++ means 50% of animals protected; format: functional, organism-based; design: dose 50 mg/kg; method in brief: as §2
Mus musculus [31] = assay: Anti convulsant activity administered intra peritoneally to mouse for subcutaneous metrazol test at 0.5 hr with dose of 300 mg/kg; 1/1= No of animals protected /No of animals tested; format: functional
Rattus norvegicus [32] = assay: Anticonvulsant activity after oral administration of 50 mg/kg dose after 15 min in rats; +++ means 75% of the animals protected; format: functional, organism-based; design: dose 50 mg/kg; method in brief: as §3
Rattus norvegicus [33] = assay: Anticonvulsant activity after oral administration of 100 mg/kg dose after 1 hr in rats;+ means 25% of the animals protected; format: functional, organism-based; design: dose 100 mg/kg; method in brief: as §3
Rattus norvegicus [34] = assay: Anticonvulsant activity after oral administration of 100 mg/kg dose after 30 min in rats; +means 25% of the animals protected; format: functional, organism-based; design: dose 100 mg/kg; method in brief: as §3
Mus musculus [35] = assay: Anti convulsant activity administered intra peritoneally to mouse at maximal electroshock test at 4 hr after the drug administered with dose of 300 mg/kg; 1/1= No of animals protected /No of animals tested; format: functional
Rattus norvegicus [36] = assay: Anticonvulsant activity after oral administration of 80 mg/kg dose after 1 hr in rats;+means 25% animals protected; format: functional, organism-based; design: dose 80 mg/kg
Method in brief: (§4)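 Maximal electroshock test in rats after oral dosing in 0.5% methylcellulose (0.04 mL per 10 g body weight). Protection read at 15 min, 30 min, 1 h, 2 h and 4 h after dosing. Graded as the percentage of animals protected, in steps of 25%.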

Mus musculus [37] = assay: Anti convulsant activity administered intra peritoneally to mouse at maximal electroshock test at 0.5 h after the drug administered with dose of 100 mg/kg; 1/3= No of animals protected /No of animals tested; format: functional
Rattus norvegicus [38] = assay: Anticonvulsant activity after oral administration of 80 mg/kg dose after 4 hr in rats;+ means 25% of the animals protected; format: functional, organism-based; design: dose 80 mg/kg; method in brief: as §4
Rattus norvegicus [39] = assay: Anticonvulsant activity after oral administration of 80 mg/kg dose after 2 hr in rats; + means 25% of the animal is protected; format: functional, organism-based; design: dose 80 mg/kg; method in brief: as §4
Rattus norvegicus [40] = assay: Anticonvulsant activity after oral administration of 80 mg/kg dose after 15 min in rats; + means 25% of the animal protected; format: functional, organism-based; design: dose 80 mg/kg; method in brief: as §4
[41] = Anti convulsant activity administered intra peritoneally to mouse for subcutaneous metrazol test at 4 hr with dose of 300 mg/kg; 3/4= No of animals protected /No of animals tested; format: ADME, organism-based; design: dose 300 mg/kg
Rattus norvegicus [42] = assay: Anticonvulsant activity after oral administration of 100 mg/kg dose after 30 min in rats; +++ means 75% of the animals protected; format: functional, organism-based; design: dose 100 mg/kg; method in brief: as §3
Rattus norvegicus [43] = assay: Anticonvulsant activity after oral administration of 100 mg/kg dose after 2 hr in rats;++ means 50% of the animals protected; format: functional, organism-based; design: dose 100 mg/kg; method in brief: as §3

Row | Structure (SMILES) | Toxicity [1] | Toxicity [2] | Toxicity [3] | Toxicity [4] | Toxicity [5] | Toxicity [6] | Activity (Mus musculus [7]) | Activity (Mus musculus [8]) | Activity (Mus musculus [9]) | Activity (Mus musculus [10]) | Activity (Mus musculus [11]) | Activity (Mus musculus [12]) | Activity (Mus musculus [13]) | Activity (Mus musculus [15]) | Activity (Mus musculus [16]) | Activity (Mus musculus [17]) | Toxicity [19] | Toxicity [20] | Activity (Mus musculus [21]) | Activity (Mus musculus [26]) | also measured
1 | CC1(C)C(C(=O)NNC(=O)C2C(C)(C)C2(C)C)C1(C)C | 0 | 0 | 0 | 0 | 0 | 0 | 0 | 0 | 0 | 0 | 0 | 0 | 0 | 0 | 0 | 0 |  |  |  |  | Activity (Rattus norvegicus [14]): 25% of the animals protected; Activity (Mus musculus [18]): 0
2 | CCC(CO)NC(=O)C1C(C)(C)C1(C)C (stereo not given) | 0 |  | 0 | 0 |  |  | 0 | 0 | 0 | 0 | 0 | 0 | 0 | 0 | 0 | 0 | 1 | 4 | 0 | 0 | Activity (Rattus norvegicus [22]): 25% of the animals protected; Activity (Rattus norvegicus [23]): 25% of the animals protected; Anticonvulsant Activity (Rattus norvegicus [24]): 25% of the animals protected; Activity (Rattus norvegicus [25]): 25% of the animals protected; Toxicity (Mus musculus [27]): 0
3 | CC1(C)C(C(=O)NCCO)C1(C)C | 0 | 0 | 0 | 0 |  |  | 0 | 0 | 0 | 0 | 0 |  | 0 | 0 | 0 |  | 1 | 4 | 0 | 0 | Activity (Rattus norvegicus [28]): 75% of the animals protected; Activity (Mus musculus [29]): 1; Anticonvulsant Activity (Rattus norvegicus [30]): 50% of animals protected; Activity (Mus musculus [31]): 1; Activity (Rattus norvegicus [32]): 75% of the animals protected
4 | CC(CO)NC(=O)C1C(C)(C)C1(C)C (stereo not given) | 0 |  | 0 | 0 |  |  | 0 | 0 | 0 | 0 | 0 | 0 | 0 | 0 | 0 | 0 | 1 | 4 | 0 | 0 | Activity (Rattus norvegicus [33]): 25% of the animals protected; Activity (Rattus norvegicus [34]): 25% of the animals protected; Toxicity (Mus musculus [27]): 0
5 | CNC(=O)N(C)C(=O)C1C(C)(C)C1(C)C | 0 | 0 | 0 | 0 |  |  | 0 | 0 |  | 0 | 0 |  | 0 | 0 | 0 | 0 | 1 |  |  | 0 | Activity (Mus musculus [35]): 1; Activity (Rattus norvegicus [36]): 25% animals protected; Activity (Mus musculus [37]): 1; Activity (Mus musculus [29]): 1; Activity (Rattus norvegicus [38]): 25% animals protected; Activity (Rattus norvegicus [39]): 25% animals protected; Activity (Rattus norvegicus [40]): 25% animals protected; Toxicity [41]: 3
6 | CC1(C)C(C(=O)NCCS(=O)(=O)[O-])C1(C)C.[Na+] | 0 | 0 | 0 | 0 | 0 | 0 | 0 | 0 | 0 | 0 | 0 | 0 | 0 | 0 | 0 | 0 |  |  |  |  | Activity (Rattus norvegicus [22]): 25% of the animals protected; Activity (Rattus norvegicus [23]): 25% of the animals protected; Activity (Rattus norvegicus [24]): 25% of the animals protected; Activity (Rattus norvegicus [42]): 25% of the animals protected; Activity (Mus musculus [18]): 0; Anticonvulsant Activity (Rattus norvegicus [43]): 50% of the animals protected
